Test results published in PubChem BioAssay.
Several values for one entry are separate records, joined by “and”; a condition that tells them apart may be missing. Equal values may be shown once. Activity calls are given as the source filed them.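 Rule for the calls, unless noted: active = viability loss from added drug above about 55%, and viability with drug at most 40%, in both replicates (limit read from the data, passing the limit was not always enough); inconclusive = both conditions met in only one replicate; inactive = neither replicate meets both conditions.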

Columns and labels:
[1] = Her2 expression decrease, cell viability multiplex – SKBR3 breast tumor cells, AlphaScreen, ATP viability, primary screen (AID 461;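 active = Her2 level under about 52% in both replicate screens, with viability over 70% of control, limit read from the data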;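 for Her2 level: lower value means less Her2 protein in the cells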;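 for viability: percent of carrier control wells set as 100% viability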); details: SKBR3 Her2 protein level, 18-24 h, measured here: SKBR3 viability, ATP luminescence, at 10 µM
[2] = target: Receptor tyrosine-protein kinase erbB-2 (Homo sapiens) (UniProt P04626); assay: as above; details: 18-24 h, at 10 µM, stronger effect = lower value
Receptor tyrosine-protein kinase erbB-2 (Homo sapiens), sequence (P04626 whole entry, looked up): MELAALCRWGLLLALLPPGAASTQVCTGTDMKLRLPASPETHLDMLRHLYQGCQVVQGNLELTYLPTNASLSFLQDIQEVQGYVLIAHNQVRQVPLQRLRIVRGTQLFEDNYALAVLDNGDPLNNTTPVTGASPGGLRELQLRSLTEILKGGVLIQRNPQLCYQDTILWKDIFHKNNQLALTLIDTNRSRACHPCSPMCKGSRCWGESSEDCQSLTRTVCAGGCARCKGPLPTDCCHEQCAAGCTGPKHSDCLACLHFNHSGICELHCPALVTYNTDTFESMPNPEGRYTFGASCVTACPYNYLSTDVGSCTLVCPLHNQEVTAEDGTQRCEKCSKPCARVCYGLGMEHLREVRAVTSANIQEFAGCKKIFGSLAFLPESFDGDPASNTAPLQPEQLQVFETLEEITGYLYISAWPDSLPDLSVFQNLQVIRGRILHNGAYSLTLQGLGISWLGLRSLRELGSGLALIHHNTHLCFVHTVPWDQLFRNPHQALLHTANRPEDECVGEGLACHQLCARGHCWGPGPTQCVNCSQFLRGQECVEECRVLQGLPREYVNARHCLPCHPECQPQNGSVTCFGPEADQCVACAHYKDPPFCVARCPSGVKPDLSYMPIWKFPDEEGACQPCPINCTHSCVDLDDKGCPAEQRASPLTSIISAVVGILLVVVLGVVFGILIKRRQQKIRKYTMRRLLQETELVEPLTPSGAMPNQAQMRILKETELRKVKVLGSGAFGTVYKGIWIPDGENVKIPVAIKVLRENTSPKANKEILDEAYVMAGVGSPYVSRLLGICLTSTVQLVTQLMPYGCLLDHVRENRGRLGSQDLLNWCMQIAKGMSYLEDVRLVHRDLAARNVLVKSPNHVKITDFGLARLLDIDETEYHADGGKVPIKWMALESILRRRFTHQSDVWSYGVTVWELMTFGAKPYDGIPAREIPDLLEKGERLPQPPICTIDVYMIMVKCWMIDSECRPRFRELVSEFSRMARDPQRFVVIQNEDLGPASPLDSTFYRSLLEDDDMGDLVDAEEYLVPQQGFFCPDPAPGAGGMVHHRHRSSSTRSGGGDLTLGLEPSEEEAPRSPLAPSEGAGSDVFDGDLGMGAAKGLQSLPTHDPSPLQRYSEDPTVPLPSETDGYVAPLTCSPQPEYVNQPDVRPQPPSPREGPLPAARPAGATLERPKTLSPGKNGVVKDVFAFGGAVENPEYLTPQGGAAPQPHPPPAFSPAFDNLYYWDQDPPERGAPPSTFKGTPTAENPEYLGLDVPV

[3] = reduced viability of SK-BR-3 breast cancer cells – cell-based, 24 h, human, pilot screen (AID 572;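 active = viability at or below 10% of carrier control in both of two separate runs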;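 note: compound exposure lasted between 18 and 24 h rather than exactly 24 h; 100% = carrier-treated control wells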); details: SK-BR-3 viability, CellTiter-Glo luminescence, at 10 µM, stronger effect = lower value
[4] = HUVEC growth inhibition – cell-based, human, primary screen (AID 575;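 active = viability at or below 30% in both replicate assays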;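 note: 100% = median of untreated cell wells with 0.1% DMSO on each plate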); details: HUVEC proliferation, CellTiter-Glo luminescence, 72 h; at 10 µM; stronger effect = lower value
Method in brief: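 Timing: 72 h treatment at 37 °C; material: HUVEC primary cells; technique: CellTiter-Glo luminescence measuring cellular ATP; controls: vehicle and MePR control wells; measure: percent of median DMSO-control luminescence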

[5] = H69AR cell proliferation blockers – human, duplicate replicates, primary screen (AID 580;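 active = viability at or under a set limit in both replicates, limit being median viability minus 3 SD, cut at about 48% in these data, passing the limit was not always enough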;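 note: 100% = mean luminescence of untreated wells and 0% = no signal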); details: H69AR lung tumor cells viability, ATP luminescence, 72 h; at 10 µM; stronger effect = lower value
[6] = MRP1 drug-resistance reversers in H69AR cells – cell-based, doxorubicin co-treatment, pilot screen (AID 601); details: CellTiter-Glo, 72 h, at 10 µM; for differential viability (reversal): stronger effect = higher value
[7] = yeast transport mutant growth inhibition pilot in 384-well plates, post-Golgi transport modulator project (AID 636; in the data active = inhibition above about 31%); details: absorbance 615 nm, about 18 h, stronger effect = higher value
[8] = growth suppression of yeast trafficking mutant, preliminary HTS, modulators of trafficking downstream of Golgi apparatus project, 1536-format plate, OD 615 nm (AID 637; in the data active = inhibition above about 30%); details: yeast transport mutant growth, absorbance 615 nm, 18 h; stronger effect = higher value
[9] = H69AR cells + 2 uM doxorubicin, measured here: viability with 2 uM doxorubicin, stronger effect = lower value
[10] = H69AR cells, compound alone cytotoxicity

Compound	viability [1]	Her2 level [2]	viability [3]	viability [4]	viability [5]	differential viability (reversal) ([6]; H69AR cells + 2 uM doxorubicin)	viability [6, 9]	viability [6, 10]	inhibition [7]	inhibition [8]
CCOC(=O)N1CCN(S(=O)(=O)c2cc(Cl)ccc2Cl)CC1	106%	94.5% (inactive)	106% (inactive)	90.7% (inactive)	85% (inactive)	2.05% (inactive)	83%	85%	-3.38% (inactive)	-0.32% (inactive)
COC(=O)c1ccc(CSc2nc3c(cnn3-c3ccc(C)c(C)c3)c(=O)[nH]2)o1	90%	91.5% (inactive)	90% (inactive)	18.9% (active)	88.4% (inactive)	10.6% (inactive)	77.8%	88.4%	-3.6% (inactive)	-1.64% (inactive)
CC(=O)Nc1ccc(OCC(O)CN2CCN(c3cccc(Cl)c3)CC2)cc1 (stereo not given)	76.5%	82% (inactive)	76.5% (inactive)	79.5% (inactive)	88.4% (inactive)	6.8% (inactive)	81.5%	88.4%	-7.84% (inactive)	5.74% (inactive)
CN1/C(=C\C(=O)C(F)F)C(C)(C)c2ccccc21	90%	100% (inactive)	90% (inactive)	99.5% (inactive)	107% (inactive)	19.5% (inactive)	87.4%	107%	-0.53% (inactive)	1.77% (inactive)
CCOC(=O)c1cc(CC)sc1NC(=O)CCC(=O)O	121%	93% (inactive)	121% (inactive)	96% (inactive)	93.8% (inactive)	2.2% (inactive)	91.6%	93.8%	-6.13% (inactive)	0.32% (inactive)
O=C1CC(N2CCOCC2)C(=O)N1c1ccc2c(c1)OCO2 (stereo not given)	102%	92.5% (inactive)	102% (inactive)	92% (inactive)	104% (inactive)	-4.17% (inactive)	108%	104%	-2.11% (inactive)	0.32% (inactive)
CCCCOn1c(C)c(C(=O)OCC)c2c3nonc3ccc21	98.5%	114% (inactive)	98.5% (inactive)	63.5% (inactive)	83.5% (inactive)	15% (inactive)	68.6%	83.5%	4.4% (inactive)	27.6% (inactive)
O=S(=O)(NC1=NCCC1)c1cccs1	106%	94% (inactive)	106% (inactive)	114% (inactive)	107% (inactive)	15.3% (inactive)	91.2%	107%	-5.68% (inactive)	-2.67% (inactive)
C=CCn1c(SCC(=O)Nc2ccccc2OC)nnc1-c1ccco1	95%	89.5% (inactive)	95% (inactive)	95.2% (inactive)	67.7% (inactive)	-16.8% (inactive)	84.5%	67.7%	-4.67% (inactive)	2.9% (inactive)
CCCCN(C)C(=O)CS(=O)(=O)Cc1nc(-c2cccc(OC)c2)oc1C	94%	114% (inactive)	94% (inactive)	94.8% (inactive)	99.9% (inactive)	15.6% (inactive)	84.2%	99.9%	-4.4% (inactive)	3.11% (inactive)
CCN(CC)CCN1C(=O)C(=O)/C(=C(/O)c2c(C)[nH]c(C(=O)OC)c2C)C1c1ccco1 (stereo not given)	88%	105% (inactive)	88% (inactive)	107% (inactive)	93.4% (inactive)	-3.21% (inactive)	96.6%	93.4%	-4.8% (inactive)	-0.16% (inactive)
CC1/C(=N/O)C(CN(C)C)C2CC1C2(C)C (stereo not given)	107%	84.5% (inactive)	107% (inactive)	99.3% (inactive)	108% (inactive)	31.7% (inactive)	76.3%	108%	-3.38% (inactive)	-3.49% (inactive)
CCOC(=O)CSc1nc2cc(C(=O)NCc3ccco3)ccc2c(=O)n1C1CCCCC1	112%	83.5% (inactive)	112% (inactive)	91.7% (inactive)	89.8% (inactive)	2.55% (inactive)	87.3%	89.8%	-4.53% (inactive)	0.33% (inactive)
CCOc1ccc2nc(SCC#N)c(C#N)cc2c1	93%	106% (inactive)	93% (inactive)	104% (inactive)	100% (inactive)	16.1% (inactive)	84%	100%	-3.2% (inactive)	-0.32% (inactive)
Cc1ccc(C)c2[nH]c(=O)c(CN(CCN3CCCC3)C(=O)Nc3cccc(Cl)c3)cc12	87%	84% (inactive)	87% (inactive)	15.6% (active)	26.6% (active)	-6.23% (inactive)	32.8%	26.6%	-8.22% (inactive)	-0.32% (inactive)
COc1cccc(NS(=O)(=O)c2cc(C)sc2C)c1	93.5%	94% (inactive)	93.5% (inactive)	97.5% (inactive)	94.3% (inactive)	2.18% (inactive)	92.1%	94.3%	-2.89% (inactive)	-6.67% (inactive)

Compound	viability [1]	Her2 level [2]	viability [3]	viability [4]	viability [5]	differential viability (reversal) ([6]; H69AR cells + 2 uM doxorubicin)	viability [6, 9]	viability [6, 10]	inhibition [7]	inhibition [8]
COc1cc(OC)c(C(=O)Nc2ncn[nH]2)cc1OC	102%	122% (inactive)	102% (inactive)	95.4% (inactive)	95% (inactive)	-6.38% (inactive)	101%	95%	1.97% (inactive)	-6.72% (inactive)
COc1ccc(NC(=O)CS(=O)CC(=O)Nc2cc(Cl)ccc2OC)cc1 (stereo not given)	91.5%	106% (inactive)	91.5% (inactive)	80.8% (inactive)	90.9% (inactive)	-1.21% (inactive)	92.1%	90.9%	-4.36% (inactive)	-3.67% (inactive)
Cn1c(SCc2cccc3ccccc23)nnc1-c1ccco1	76%	98.5% (inactive)	76% (inactive)	126% (inactive)	92.4% (inactive)	7.87% (inactive)	84.5%	92.4%	-0.93% (inactive)	-6.94% (inactive)
COC(=O)c1ccc(CNC(=O)CSc2nc3sc(C)c(C)c3c(=O)n2C)o1	93.5%	102% (inactive)	93.5% (inactive)	97.5% (inactive)	98.5% (inactive)	15.5% (inactive)	82.9%	98.5%	0.65% (inactive)	-4.33% (inactive)
CC(=O)N1CCC2(CC1)CC(=O)c1cc(OCC(=O)NCc3ccc(C)cc3)ccc1O2	97%	84% (inactive)	97% (inactive)	99.4% (inactive)	90% (inactive)	-0.255% (inactive)	90.3%	90%	-2.76% (inactive)	0.91% (inactive)
O=C1CCCC2=C1C(c1ccc(Br)cc1)c1c([nH]c(=S)[nH]c1=O)N2 (stereo not given)	84%	112% (inactive)	84% (inactive)	99.3% (inactive)	91.7% (inactive)	6.69% (inactive)	85.1%	91.7%	-4.47% (inactive)	8.67% (inactive)
CCN(CC)C(=O)Cn1c(=O)n(Cc2ccccc2Cl)c2c1c(=O)n(C)c(=O)n2C	98%	100% (inactive)	98% (inactive)	98.6% (inactive)	93.7% (inactive)	4.23% (inactive)	89.5%	93.7%	-0.93% (inactive)	-4.13% (inactive)
CC(C)N(C(=O)COC(=O)c1ccc(O)cc1)C(C)C	96.5%	87.5% (inactive)	96.5% (inactive)	88.3% (inactive)	97.6% (inactive)	9.85% (inactive)	87.8%	97.6%	0.39% (inactive)	-0.16% (inactive)
O=C(CCN1CCc2ccccc2C1)Nc1ccc2c(c1)OCO2	88.5%	94% (inactive)	88.5% (inactive)	84.4% (inactive)	87.1% (inactive)	-18.3% (inactive)	105%	87.1%	-4.4% (inactive)	0.81% (inactive)
COc1ccc(-n2nc(C(=O)Nc3ccc4c(c3)OCO4)c3c4ccccc4n(C)c3c2=O)cc1	99%	88.5% (inactive)	99% (inactive)	98% (inactive)	92.6% (inactive)	-10.9% (inactive)	104%	92.6%	-3.03% (inactive)	-1.45% (inactive)
CCOc1ccc(C2C=C(c3ccc(F)cc3)Nc3ncnn32)cc1 (stereo not given)	91.5%	87% (inactive)	91.5% (inactive)	81.2% (inactive)	82.2% (inactive)	3.07% (inactive)	79.1%	82.2%	-4.42% (inactive)	9.34% (inactive)
O=c1c2cc(N3CCOCC3)ccc2[nH]c(=S)n1CCCN1CCCC1	89%	78% (inactive)	89% (inactive)	86% (inactive)	100% (inactive)	14.6% (inactive)	85.4%	100%	-5.41% (inactive)	6.89% (inactive)
CCC1Oc2ccc(C)cc2N(CC(=O)N(Cc2cccnc2)Cc2ccc(C)o2)C1=O (stereo not given)	93%	84% (inactive)	93% (inactive)	83.7% (inactive)	74.8% (inactive)	41.1% (inactive)	33.7%	74.8%	-6.27% (inactive)	6.56% (inactive)
Cc1ccc(SCc2[nH]nc3c2C(c2ccc(C)o2)C(C#N)=C(N)O3)cc1 (stereo not given)	91%	88% (inactive)	91% (inactive)	74.3% (inactive)	76.8% (inactive)	-5.55% (inactive)	82.4%	76.8%	-7.03% (inactive)	2.06% (inactive)
c1ccc(-c2nnc(-c3ccco3)n2-c2ccccc2)cc1	81.5%	78% (inactive)	81.5% (inactive)	87% (inactive)	88.1% (inactive)	-10.6% (inactive)	98.6%	88.1%	-6.08% (inactive)	3.61% (inactive)
COc1ccc2c(c1OC)C(=O)OC2C1c2c(cc3c(c2OC)OCO3)CCN1C (stereo not given)	89%	90.5% (inactive)	89% (inactive) and 83% (inactive)	70.2% (inactive) and 90.3% (inactive)	73.8% (inactive)	-40% (inactive) and -23.1% (inactive)	91.6% and 97%	51.7% and 73.8%	1.95% (inactive) and -2.86% (inactive)	4.92% (inactive) and 5.33% (inactive)
